Reference: ChEMBL document CHEMBL5058577, “EUbOPEN Chemogenomics Library 2 (Multiplex)” (2022)
Several values for one entry are separate records, joined by “and”; a condition that tells them apart may be missing. Identical values can stand only once.

How the values were obtained:
Assay type in all cases: toxicity, cell-based
U2OS = test: Multiplex assay against U2OS; settings: human, 10 µM, compound concentration 10 uM
Procedure, shortened: (§1)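 Cells were classed with CellPathfinder machine-learning gating, first as Hoechst high-intensity objects or normal cells, then (normal cells) as healthy, pyknosed or fragmented nuclei, and finally (pyknosed cells) as mitotic or apoptotic. Staining of live cells at seeding used Hoechst33342, BioTracker Green Microtubule Cytoskeleton Dye, MitoTracker Red and Annexin V Alexa Fluor 680, with imaging on a CQ1 microscope at 37°C and 5% CO2 after compound addition. Tubulin, mitochondrial-mass and membrane-permeability phenotypes are per cents of healthy-nucleus cells.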

HEK-293T = test: Multiplex assay against HEK293T; settings: human, 10 µM, compound concentration 10 uM; procedure, shortened: as §1
Fibroblast = test: Multiplex assay against human fibroblast; settings: 10 µM, compound concentration 10 uM; procedure, shortened: as §1

SMILES: CCC(=O)N1CCN(c2ccc(-n3c(=O)ccc4cnc5ccc(-c6cnc7ccccc7c6)cc5c43)cc2C(F)(F)F)CC1 [TORIN1]
- Population Apoptotic (%) (U2OS; 12 h, replicate 1): 68% and 85%
- Population Healthy Nuclei (%) (U2OS; 12 h, replicate 1): 55%
- Population Normal (%) (U2OS; 12 h, replicate 1): 98% and 96%
- Total Cell Count (U2OS; 12 h, replicate 1): 288 and 258
- Population Apoptotic (%) (U2OS; 12 h, replicate 2): 76% and 92%
- Population Healthy Nuclei (%) (U2OS; 12 h, replicate 2): 71% and 61%
- Total Cell Count (U2OS; 12 h, replicate 2): 109 and 101
- Population Apoptotic (%) (U2OS; 24 h, replicate 1): 77% and 84%
- Population Healthy Nuclei (%) (U2OS; 24 h, replicate 1): 54% and 55%
- Population Normal (%) (U2OS; 24 h, replicate 1): 98% and 96%
- Total Cell Count (U2OS; 24 h, replicate 1): 287 and 256
- Population Apoptotic (%) (U2OS; 24 h, replicate 2): 73% and 83%
- Population Healthy Nuclei (%) (U2OS; 24 h, replicate 2): 72%
- Population Normal (%) (U2OS; 24 h, replicate 2): 97%
- Total Cell Count (U2OS; 24 h, replicate 2): 115 and 106
- Population Apoptotic (%) (U2OS; 48 h, replicate 1): 78% and 72%
- Population Healthy Nuclei (%) (U2OS; 48 h, replicate 1): 44% and 39%
- Population Normal (%) (U2OS; 48 h, replicate 1): 93% and 97%
- Total Cell Count (U2OS; 48 h, replicate 1): 300 and 270
- Population Apoptotic (%) (U2OS; 48 h, replicate 2): 82% and 81%
- Total Cell Count (U2OS; 48 h, replicate 2): 147 and 123
- Population Apoptotic (%) (HEK-293T; 12 h, replicate 1): 71% and 67%
- Population Healthy Nuclei (%) (HEK-293T; 12 h, replicate 1): 76% and 71%
- Population Membrane Permeable-Phenotype (%) (HEK-293T; 12 h, replicate 1): 0%
- Population Mitochondria Different-Phenotype (%) (HEK-293T; 12 h, replicate 1): 78% and 76%
- Population Normal (%) (HEK-293T; 12 h, replicate 1): 88%
- Population Tubulin-Different-Phenotype (%) (HEK-293T; 12 h, replicate 1): 40%
- Total Cell Count (HEK-293T; 12 h, replicate 1): 373 and 299
- Population Apoptotic (%) (HEK-293T; 12 h, replicate 2): 51% and 57%
- Population Healthy Nuclei (%) (HEK-293T; 12 h, replicate 2): 79%
- Population Mitochondria Different-Phenotype (%) (HEK-293T; 12 h, replicate 2): 87%
- Population Mitotic Cells (%) (HEK-293T; 12 h, replicate 2): 48% and 42%
- Population Normal (%) (HEK-293T; 12 h, replicate 2): 92%
- Population Tubulin-Different-Phenotype (%) (HEK-293T; 12 h, replicate 2): 37%
- Total Cell Count (HEK-293T; 12 h, replicate 2): 266 and 321
- Population Apoptotic (%) (HEK-293T; 24 h, replicate 1): 45%
- Population Healthy Nuclei (%) (HEK-293T; 24 h, replicate 1): 75% and 74%
- Population Membrane Permeable-Phenotype (%) (HEK-293T; 24 h, replicate 1): 0%
- Population Mitochondria Different-Phenotype (%) (HEK-293T; 24 h, replicate 1): 75% and 81%
- Population Mitotic Cells (%) (HEK-293T; 24 h, replicate 1): 46% and 54%
- Population Normal (%) (HEK-293T; 24 h, replicate 1): 86% and 90%
- Population Tubulin-Different-Phenotype (%) (HEK-293T; 24 h, replicate 1): 43% and 44%
- Total Cell Count (HEK-293T; 24 h, replicate 1): 337 and 289
- Population Apoptotic (%) (HEK-293T; 24 h, replicate 2): 44% and 58%
- Population Mitochondria Different-Phenotype (%) (HEK-293T; 24 h, replicate 2): 82% and 86%
- Population Mitotic Cells (%) (HEK-293T; 24 h, replicate 2): 55% and 41%
- Population Normal (%) (HEK-293T; 24 h, replicate 2): 77% and 71%
- Population Tubulin-Different-Phenotype (%) (HEK-293T; 24 h, replicate 2): 33% and 57%
- Total Cell Count (HEK-293T; 24 h, replicate 2): 225 and 283
- Population Apoptotic (%) (HEK-293T; 48 h, replicate 1): 56% and 69%
- Population Healthy Nuclei (%) (HEK-293T; 48 h, replicate 1): 70% and 72%
- Population Membrane Permeable-Phenotype (%) (HEK-293T; 48 h, replicate 1): 0%
- Population Mitochondria Different-Phenotype (%) (HEK-293T; 48 h, replicate 1): 77% and 75%
- Population Mitotic Cells (%) (HEK-293T; 48 h, replicate 1): 43%
- Population Normal (%) (HEK-293T; 48 h, replicate 1): 73% and 80%
- Population Tubulin-Different-Phenotype (%) (HEK-293T; 48 h, replicate 1): 47% and 35%
- Total Cell Count (HEK-293T; 48 h, replicate 1): 292 and 275
- Population Apoptotic (%) (HEK-293T; 48 h, replicate 2): 68% and 58%
- Population Healthy Nuclei (%) (HEK-293T; 48 h, replicate 2): 56%
- Population Membrane Permeable-Phenotype (%) (HEK-293T; 48 h, replicate 2): 1%
- Population Mitochondria Different-Phenotype (%) (HEK-293T; 48 h, replicate 2): 80% and 82%
- Population Mitotic Cells (%) (HEK-293T; 48 h, replicate 2): 41%
- Population Normal (%) (HEK-293T; 48 h, replicate 2): 38% and 36%
- Population Tubulin-Different-Phenotype (%) (HEK-293T; 48 h, replicate 2): 37% and 58%
- Total Cell Count (HEK-293T; 48 h, replicate 2): 235 and 234
- Population Healthy Nuclei (%) (Fibroblast; 12 h, replicate 1): 60% and 61%
- Population Mitotic Cells (%) (Fibroblast; 12 h, replicate 1): 72% and 76%
- Population Normal (%) (Fibroblast; 12 h, replicate 1): 94% and 95%
- Population Tubulin-Different-Phenotype (%) (Fibroblast; 12 h, replicate 1): 62% and 53%
- Total Cell Count (Fibroblast; 12 h, replicate 1): 155 and 135
- Population Healthy Nuclei (%) (Fibroblast; 12 h, replicate 2): 44%
- Population Mitotic Cells (%) (Fibroblast; 12 h, replicate 2): 65% and 66%
- Population Normal (%) (Fibroblast; 12 h, replicate 2): 90%
- Population Tubulin-Different-Phenotype (%) (Fibroblast; 12 h, replicate 2): 64%
- Total Cell Count (Fibroblast; 12 h, replicate 2): 131 and 150
- Population Healthy Nuclei (%) (Fibroblast; 24 h, replicate 1): 64%
- Population Mitotic Cells (%) (Fibroblast; 24 h, replicate 1): 66% and 50%
- Population Normal (%) (Fibroblast; 24 h, replicate 1): 96% and 94%
- Population Tubulin-Different-Phenotype (%) (Fibroblast; 24 h, replicate 1): 62% and 48%
- Total Cell Count (Fibroblast; 24 h, replicate 1): 137 and 135
- Population Healthy Nuclei (%) (Fibroblast; 24 h, replicate 2): 57% and 45%
- Population Mitotic Cells (%) (Fibroblast; 24 h, replicate 2): 56% and 77%
- Population Normal (%) (Fibroblast; 24 h, replicate 2): 93% and 95%
- Population Tubulin-Different-Phenotype (%) (Fibroblast; 24 h, replicate 2): 59% and 60%
- Total Cell Count (Fibroblast; 24 h, replicate 2): 128 and 150
- Population Healthy Nuclei (%) (Fibroblast; 48 h, replicate 1): 72% and 71%
- Population Mitotic Cells (%) (Fibroblast; 48 h, replicate 1): 50%
- Population Normal (%) (Fibroblast; 48 h, replicate 1): 96% and 97%
- Population Tubulin-Different-Phenotype (%) (Fibroblast; 48 h, replicate 1): 67% and 54%
- Total Cell Count (Fibroblast; 48 h, replicate 1): 127 and 124
- Population Healthy Nuclei (%) (Fibroblast; 48 h, replicate 2): 62% and 46%
- Population Mitotic Cells (%) (Fibroblast; 48 h, replicate 2): 46%
- Population Normal (%) (Fibroblast; 48 h, replicate 2): 95% and 98%
- Population Tubulin-Different-Phenotype (%) (Fibroblast; 48 h, replicate 2): 61% and 77%
- Total Cell Count (Fibroblast; 48 h, replicate 2): 136 and 147
